Source: ChEMBL document CHEMBL1177753, “Cytotoxic bisbenzylisoquinoline alkaloids from the roots of Cyclea racemosa” (J Nat Prod, 2010)

Tests used:
Format in all cases: functional, cell-based
[1] = tested on: Bel-7402; assay: Cytotoxicity against human Bel7402 cells after 3 days by MTT assay; conditions: Bel-7402, 72 h
In short: (§1)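 Human tumor cells grown in RPMI-1640 with 5% fetal bovine serum. Freshly trypsinized cells seeded at 5000 cells per well in 96-well plates. Compounds added from DMSO-diluted stock. After three days of culture, attached cells stained with MTT, bound dye solubilized, absorbance read at 540 nm. IC50 taken as the concentration giving 50% growth inhibition, averaged from triplicate determinations.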

[2] = tested on: HCT-8; assay: Cytotoxicity against human HCT8 cells after 3 days by MTT assay; conditions: HCT-8, 72 h; in short: as §1
[3] = tested on: A2780; assay: Cytotoxicity against human A2780 cells after 3 days by MTT assay; conditions: A2780, 72 h; in short: as §1

SMILES | IC50 [1] [µM] | IC50 [2] [µM] | IC50 [3] [µM]
CC(=O)O[C@H]1C(=O)[C@@]2(C)[C@H]([C@H](OC(=O)c3ccccc3)[C@]3(O)C[C@H](OC(=O)[C@H](O)[C@@H](NC(=O)c4ccccc4)c4ccccc4)C(C)=C1C3(C)C)[C@]1(OC(C)=O)CO[C@@H]1C[C@@H]2O [PACLITAXEL] | 1.8 | 0.67 | 0.65
COc1cc2c3cc1Oc1cc(ccc1O)C[C@@H]1c4c(cc(OC)c5c4Oc4ccc(cc4CO5)C[C@H]3N(C)CC2)CCN1C [RACEMOSIDINE A] | 6.09 | 2.8 | 6.7
COc1cc2c3cc1Oc1cc(ccc1O)C[C@H]1c4c(cc(OC)c(OC)c4Oc4ccc(cc4)C[C@H]3N(C)CC2)CCN1C [RACEMOSIDINE B] | 4.62 | 9.72 | > 10
COc1ccc2cc1Oc1cc3c(cc1OC)CCN(C)[C@@H]3Cc1ccc(cc1)Oc1c(OC)c(O)cc3c1[C@H](C2)N(C)CC3 [RACEMOSIDINE C] | 7.53 | 6.04 | > 10
COc1cc2c3cc1Oc1c(O)c(OC)cc4ccnc(c14)Cc1ccc(cc1)Oc1cc(ccc1O)C[C@H]3N(C)CC2 [RACEMOSININE B] | > 10 | > 10 | > 10
COc1cc2c3cc1Oc1c(O)c(OC)cc4ccnc(c14)Cc1ccc(cc1)Oc1cc(ccc1O)C[C@H]3[N+](C)([O-])CC2 (stereo partly drawn) [RACEMOSININE C] | > 10 | > 10 | > 10
